Records with an inconclusive call do not appear.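 The calls were made as follows, unless noted: active = growth inhibition above 25% in both replicates, a cutoff set 3 SD above the mean; inconclusive = above 25% in only one replicate; inactive = the rest.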
What was measured:
[1] = S. cerevisiae growth inhibition in permissive medium (OD615), pilot counter-assay for S. cerevisiae lifespan shortening project, permissive growth control (AID 705); settings: OD615, 24 h, at 10 µM, active compounds read high
Outline: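 System: Engineered DeaD yeast | Buffer or medium: SC raffinose/galactose permissive medium | Incubation: Cells pre-grown 4 h, then 24 h compound exposure, 30 °C humidified | Measured by: Absorbance (optical density) at 615 nm | Read-out: Reduction in yeast growth (OD615)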

[2] = S. cerevisiae growth inhibition in restrictive medium, OD615, pilot screen, restrictive growth control, yeast lifespan reduction project (AID 706;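 active = growth inhibition above a set limit, 3 SD over mean compound inhibition, in both replicates, cut at about 43% in these data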;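 also: modified DeaD lifespan yeast strain shifted to restrictive glucose medium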); settings: OD615, 48 h, at 10 µM, active compounds read high
Outline: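 Material: modified S. cerevisiae; Medium: glucose-based CSMM-D restrictive medium; Compound dosing: one concentration, 10 µM final, 0.25% DMSO; Incubation: 48 h compound exposure at 30 °C; Measured by: OD615.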

[3] = doxorubicin toxicity protection in MRP-1 cells – H69AR cells, CellTiter-Glo, duplicate, MRP-1 activator project, pilot screen (AID 807;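 active = viability increase at or above a cutoff of the median across tested compounds plus 3 SD, cut at about 8.5% in these data, passing the limit was not always enough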;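 also: compound pretreatment 18-22 h then 72 h combined with doxorubicin; 0% = doxorubicin alone and 100% = vehicle without doxorubicin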); settings: H69AR viability with doxorubicin, CellTiter-Glo luminescence; at 10 µM; active compounds read high
[4] = viability of HCT116 without oncogenic beta-catenin – human colon tumor cells, pilot screen (AID 823;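 active = cell viability at or below a set limit in both duplicate runs, the limit being the all-compound median minus 4 SD, cut at about 23% in these data, passing the limit was not always enough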;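 also: 0% = wells killed by 20 µM Hyamine and 100% = untreated DMSO cell wells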); settings: HCT116 beta-catenin knockout viability, CellTiter-Glo, 60 h; at 10 µM; active compounds read low
[5] = viability of PTEN-null HCT116 cells – cell-based, HCT116 clonal line, CellTiter-Glo, pilot screen (AID 824;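 active = viability at or below 27.92% in each of two runs, the all-compound median minus 4 SD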;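 also: 0% = 20 µM Hyamine control and 100% = vehicle cell control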); settings: HCT116 PTEN-deleted viability, 60 h, at 10 µM, active compounds read low
[6] = RAM pathway blockade in budding yeast – dse1pr::URA3 reporter, 5-FOA selection, pilot screen (AID 869;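 active = inhibition over a set limit, the all-compound mean plus 3 SD, in both replicate runs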;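 also: 0% = DMSO wells with no growth and 100% = 10 µM 1-NA-PP1 with full growth; RAM network block rescues cells from 5-FOA so hits raise OD615 growth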); settings: S. cerevisiae dse1pr::URA3 5-FOA growth, OD615, 2 d; at 10 µM; active compounds read high; strain carries analog-sensitive mutant Cbk1 kinase
[7] = RAM signaling pathway blockade in yeast – S. cerevisiae, Pdr1DBD-CYC8 efflux-inhibited sensitized strain, primary screen (AID 1298;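 active = RAM network inhibition above 8.4% in each of two replicates, 3 SD over the compound average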;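 also: 0% = DMSO untreated cells without growth and 100% = 10 µM 1-NA-PP1 full growth; higher means more yeast growth rescued from 5-FOA killing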); settings: S. cerevisiae cbk1-as DSE1-URA3 strain, 5-FOA growth OD615, 2 d; at 50 µM; active compounds read high

COC(=O)c1nc(NC(=O)C(C)(C)C)n[nH]1
inactive: growth inhibition [1] -9.88% | growth inhibition [2] -18.8% | viability increase [3] -3.77% | viability [4] 92.7% | viability [5] 89.8% | inhibition [6] 2.06% | RAM network inhibition [7] 0.47%

O=C(CSc1ccccn1)c1ccc2c(c1)OCO2
inactive: growth inhibition [1] -3.07% | growth inhibition [2] 9.94% | viability increase [3] -0.21% | viability [4] 99.2% | viability [5] 96.2% | inhibition [6] 0.92% | RAM network inhibition [7] 2.86%

CC(C)NS(=O)(=O)c1ccc(CCC(=O)NCc2ccco2)cc1
inactive: growth inhibition [1] -15.3% | growth inhibition [2] -22.4% | viability increase [3] -3.3% | viability [4] 93.1% | viability [5] 97% | inhibition [6] 1.55% | RAM network inhibition [7] -0.53%

Cc1ccc(Cl)cc1N1CCN(C(=O)COc2ccc(S(=O)(=O)NC(C)C)cc2)CC1
inactive: growth inhibition [1] 4.32% | growth inhibition [2] -7.2% | viability increase [3] -4.67% | viability [4] 37.3% | viability [5] 54.8% | inhibition [6] 1% | RAM network inhibition [7] 6.06%

CCCCOc1ccccc1C1C(C(=O)OC)=CN(CC)C=C1C(=O)OC
inactive: growth inhibition [1] -6.49% | growth inhibition [2] 0.595% | viability increase [3] -5.35% | viability [4] 73.8% | viability [5] 70.9% | inhibition [6] 3.23% | RAM network inhibition [7] 6.73%

N#CC1=C(O)CCCn2c1nc1ccccc1c2=O
inactive: growth inhibition [1] -3.3% | growth inhibition [2] -18% | viability increase [3] -0.39% | viability [4] 97% | viability [5] 97% | inhibition [6] 2.41% | RAM network inhibition [7] 0.01%

CC1CCc2nn(CC(=O)NCc3ccco3)cc2C1 (stereo not drawn)
inactive: growth inhibition [1] 8.89% | growth inhibition [2] 2.02% | viability increase [3] -3.13% | viability [4] 92.7% | viability [5] 88.2% | inhibition [6] 2.08% | RAM network inhibition [7] 5.3%

COc1cc(NC(=O)C2CCCN2C(=O)C2CCC(C)CC2)cc(OC)c1OC (stereo not drawn)
inactive: growth inhibition [1] -6.57% | growth inhibition [2] -3.52% | viability increase [3] -1.44% | viability [4] 96.3% | viability [5] 93.2% | inhibition [6] 2.65% | RAM network inhibition [7] 1.46%

CS(=O)(=O)N1CCN(c2nc(-c3ccccc3)cs2)CC1
inactive: growth inhibition [1] 10.1% | growth inhibition [2] 3.18% | viability increase [3] 0.2% | viability [4] 99.9% | viability [5] 94.4% | inhibition [6] -0.535% | RAM network inhibition [7] -0.16%

COc1ccc2nc(NC(=O)C3COc4ccccc4O3)sc2c1 (stereo not drawn)
inactive: growth inhibition [1] -5.73% | growth inhibition [2] -9.21% | viability increase [3] 2.25% | viability [4] 100% | viability [5] 91.7% | inhibition [6] 2.08% | RAM network inhibition [7] 2.86%

COc1ccc(CN2CCNC(=O)C2CC(=O)O)c(OC)c1 (stereo not drawn)
inactive: growth inhibition [1] -18.7% | growth inhibition [2] -24% | viability increase [3] -2.1% | viability [4] 105% | viability [5] 93.1% | inhibition [6] 2.47% | RAM network inhibition [7] 1.42%

Cc1nn(C)c(C)c1S(=O)(=O)N(CC(=O)NCc1cccs1)c1ccc(C(C)C)cc1
inactive: growth inhibition [1] -16.9% | growth inhibition [2] -13.5% | viability increase [3] -3.06% | viability [4] 99% | viability [5] 87.5% | inhibition [6] 2.2% | RAM network inhibition [7] 8.44%

O=C(Cn1nc(-c2ccc(Cl)cc2)ccc1=O)NCC1CCCO1 (stereo not drawn)
inactive: growth inhibition [1] -1.09% | growth inhibition [2] -10.1% | viability increase [3] -1.53% | viability [4] 92.5% | viability [5] 93.8% | inhibition [6] 1.24% | RAM network inhibition [7] 7.63%

CC(C)(C)NC(=O)C1CN(S(=O)(=O)c2ccccc2)CCN1S(=O)(=O)c1ccccc1 (stereo not drawn)
inactive: growth inhibition [1] 5.33% | growth inhibition [2] -4.14% | viability increase [3] -1.07% | viability [4] 97.3% | viability [5] 97.1% | inhibition [6] 2.74% | RAM network inhibition [7] 2.81%
